Experimental findings from the array DNA melting data of Ke et al. (doi:10.1101/2024.01.08.574731) are described below.

Data set [1] is described as follows: melting temperature; fluorescence melt of hairpins on a sequencing array, two-state fit, raised by 9.35 °C to match UV melts. As to conditions: sodium 0.088 M. In a few lines: (§1)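 Bootstrapped two-state fits yielded melting temperature and folding enthalpy for library hairpins. Cy3 fluorescence, with annealed Cy3 and quencher oligos, was imaged on a sequenced MiSeq flow cell in 50 mM Na-HEPES pH 8.0, 25 mM NaCl in 2.5 °C steps up to 60 °C, and normalised to pre-quench Cy3 and to control constructs. Four replicates were combined by inverse variance, and fitted temperatures were raised by 9.35 °C to match UV melts.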

A short description of data set [2]: folding enthalpy; higher = less favourable; fluorescence melt of hairpins on a sequencing array, two-state fit. Conditions: sodium 0.088 M. In a few lines:
as §1

For CGCGGAAGGGTCCGCG ((((((....)))))), the Tm in data set [1] was 69.3 °C. Also, the folding enthalpy in data set [2] was -29.1 kcal/mol.
The like results for CGCGGAAGTATCCGCG ((((((....)))))) were, in that order, 69 °C and -37.9 kcal/mol.
Take CGCGGAATAATCCGCG ((((((....)))))): the Tm in data set [1] is 67.7 °C. The folding enthalpy in data set [2] is -34.7 kcal/mol.
The like results for CGCGGACAACTCCGCG ((((((....)))))) were, in that order, 64.9 °C and -31.9 kcal/mol.
The like results for CGCGGACCGCTCCGCG ((((((....)))))) were, in that order, 63.1 °C and -34.1 kcal/mol.
The like results for CGCGGACTACTCCGCG ((((((....)))))) were, in that order, 69 °C and -30.9 kcal/mol.
On to CGCGGAGAGTCCGCG ((((((...)))))), for which, in data set [1], the Tm was 69 °C. Further, the folding enthalpy in data set [2] was -27 kcal/mol.
For CGCGGAGCGGTCCGCG ((((((....)))))), the Tm in data set [1] came out at 50.5 °C. Also, in data set [2], the folding enthalpy was -15.8 kcal/mol.
The like results for CGCGGGAAAGCCCGCG ((((((....)))))) were, in that order, 68.1 °C and -37.1 kcal/mol.
The like results for CGCGTCGGAAACGAGGCG (((.(((....))).))) were, in that order, 60.9 °C and -46.5 kcal/mol.
Consider CGCTAACGGAAACGTGCG (((..(((....)))))), for which the Tm in data set [1] is 48 °C. The folding enthalpy in data set [2] was -28.9 kcal/mol.
The like results for CGCTACCGGAAACGGGCG (((..(((....)))))) were, in that order, 49.4 °C and -22.5 kcal/mol.
The like results for CGCTCACGGAAACGTGCG (((..(((....)))))) were, in that order, 39.6 °C and -15.6 kcal/mol.
Take CGCTCCGGAAACGGTGCG (((.(((....))).))): the Tm in data set [1] turned out to be 60.2 °C. The folding enthalpy in data set [2] was -31.3 kcal/mol.
The like results for CGCTCGGAAACGAACGCG ((((((....)))..))) were, in that order, 44.8 °C and -19.4 kcal/mol.
CGCTCGGAAACGATAGCG ((((((....)))..))): the Tm in data set [1] turned out to be 46.9 °C. In data set [2], the folding enthalpy is -30.9 kcal/mol.
The like results for CGCTCGGAAACGATGCG ((((((....))).))) were, in that order, 51.8 °C and -35.4 kcal/mol.
The like results for CGCTCGGAAACGATGGCG ((((((....)))..))) were, in that order, 45.7 °C and -31.2 kcal/mol.
The like results for CGCTGGCGGAAACGCGCG (((..(((....)))))) were, in that order, 52.5 °C and -19.5 kcal/mol.
Consider CGCTGTCGGAAACGAGCG (((..(((....)))))), for which the Tm in data set [1] stood at 45.2 °C. The folding enthalpy in data set [2] was -25 kcal/mol.
The like results for CGCTTACGGAAACGTGCG (((..(((....)))))) were, in that order, 42.7 °C and -24.4 kcal/mol.
As for CGGAACGGAAACGTACCG (((.(((....))).))), the Tm in data set [1] worked out at 49.7 °C. In data set [2], the folding enthalpy was -43.6 kcal/mol.
Take CGGACCGGAAACGGACCG (((.(((....))).))): the Tm in data set [1] came to 58.6 °C. In data set [2], the folding enthalpy was -41.5 kcal/mol.
The like results for CGGACGGAAACGTAACCG ((((((....)))..))) were, in that order, 36.1 °C and -28.7 kcal/mol.
The like results for CGGACGGAAACGTACCG ((((((....))).))) were, in that order, 47.5 °C and -24.2 kcal/mol.
The like results for CGGACGGAAACGTCCCCG ((((((....)))..))) were, in that order, 34.7 °C and -7.24 kcal/mol.
For CGGACGGAAACGTGCCCG ((((((....)))..))), the Tm in data set [1] came out at 35.9 °C. In addition, in data set [2], the folding enthalpy was -14.8 kcal/mol.
The like results for CGGACGGAAACGTTACCG ((((((....)))..))) were, in that order, 36.3 °C and -20.6 kcal/mol.
With CGGAGCGGAAACGCCCCG (((.(((....))).))), in data set [1], the Tm was found to be 55.8 °C. Besides, the folding enthalpy in data set [2] was -30.8 kcal/mol.
For the sequence CGGATCCGGAAACGGCCG (((..(((....)))))), the Tm in data set [1] amounted to 38.3 °C. Also, in data set [2], the folding enthalpy was -20.6 kcal/mol.
The like results for CGGATCGGAAACGAGCCG (((.(((....))).))) were, in that order, 65.4 °C and -47.4 kcal/mol.
The like results for CGGATGCGGAAACGCCCG (((..(((....)))))) were, in that order, 46.9 °C and -23.4 kcal/mol.
Turning to CGGCCGCGGAAACGCCCG (((..(((....)))))), the Tm in data set [1] came out at 42.2 °C. In data set [2], the folding enthalpy is -20.9 kcal/mol.
The like results for CGGCCGGAAACGGAGCCG ((((((....)))..))) were, in that order, 54.6 °C and -34.7 kcal/mol.
CGGCCGGAAACGGCCCG ((((((....))).))): the Tm in data set [1] was 58.5 °C. Further, the folding enthalpy in data set [2] was -7.26 kcal/mol.
The like results for CGGCCGGAAACGGGCCG ((((((....))).))) were, in that order, 66.9 °C and -20 kcal/mol.
CGGGACGGAAACGTACCG (((.(((....))).))): the Tm in data set [1] was determined as 62.4 °C. The folding enthalpy in data set [2] was -42.1 kcal/mol.
The like results for CGGGAGCGGAAACGCCCG (((..(((....)))))) were, in that order, 53.6 °C and -21.4 kcal/mol.
The like results for CGGGCGGAAACGCAGCCG ((((((....)))..))) were, in that order, 50.2 °C and -19.5 kcal/mol.
The like results for CGGGCGGAAACGCCGCCG ((((((....)))..))) were, in that order, 47.8 °C and -10.2 kcal/mol.
CGGGCGGAAACGCTGCCG ((((((....)))..))): the Tm in data set [1] came out at 45.8 °C. The folding enthalpy in data set [2] was -16.8 kcal/mol.
The like results for CGGGCGGAAACGCTTCCG ((((((....)))..))) were, in that order, 41 °C and -17.9 kcal/mol.
The like results for CGGGGGAAACCCCG (((((....))))) were, in that order, 68.5 °C and -21.8 kcal/mol.
The like results for CGGGTCGGAAACGACCG (((.(((....)))))) were, in that order, 61.7 °C and -11.4 kcal/mol.
Consider CGGTATCGGAAACGACCG (((..(((....)))))), for which, in data set [1], the Tm was found to be 36.3 °C. In data set [2], the folding enthalpy was -27.8 kcal/mol.
The like results for CGGTCCGGAAACGGCCG (((.(((....)))))) were, in that order, 57.6 °C and -26.7 kcal/mol.
The like results for CGGTCGGAAACGAAACCG ((((((....)))..))) were, in that order, 43.3 °C and -28.4 kcal/mol.
The like results for CGGTCGGAAACGAGGCCG ((((((....)))..))) were, in that order, 41.5 °C and -23.7 kcal/mol.
Consider CGGTCGGAAACGATCCCG ((((((....)))..))), for which, in data set [1], the Tm was found to be 34.9 °C. Further, the folding enthalpy in data set [2] was -17.9 kcal/mol.
The like results for CGGTCGGAAACGATCCG ((((((....))).))) were, in that order, 50.5 °C and -43.2 kcal/mol.
The like results for CGGTGCGGAAACGCCCCG (((.(((....))).))) were, in that order, 53.9 °C and -28.6 kcal/mol.
The like results for CGTAACCGGAAACGGACG (((..(((....)))))) were, in that order, 34 °C and -15.2 kcal/mol.
In the case of CGTAACGGAAACGTAACG (((.(((....))).))), the Tm in data set [1] turned out to be 44.8 °C. In data set [2], the folding enthalpy is -29.6 kcal/mol.
The like results for CGTAACGGAAACGTCACG (((.(((....))).))) were, in that order, 41.9 °C and -31.7 kcal/mol.
For the sequence CGTAAGAAATTACG (((((....))))), the Tm in data set [1] amounted to 38.4 °C. Moreover, the folding enthalpy in data set [2] was -15.7 kcal/mol.
